Assay results published in ChEMBL document CHEMBL1124005, “Inhibitors of cyclic AMP phosphodiesterase. 4. Synthesis and evaluation of potential prodrugs of lixazinone (N-cyclohexyl-N-methyl-4-[(1,2,3,5-tetrahydro-2- oxoimidazo[2,1-b]quinazolin-7-yl)-oxy]butyramide, RS-82856)” (J Med Chem, 1988).
The source made the active and inactive calls. No cut-off for these calls is given here.

Key:
Canis familiaris [1] = assay: In vivo inotropic activity in canine model by intraduodenal administration of 3.16 mg/kg efficacious dose; type: functional, Canis lupus familiaris
Homo sapiens = organism: Homo sapiens; assay: Inhibition of platelet aggregation; type: functional
[2] = In vitro inhibitory activity against platelet phosphodiesterase (PDE)
Procedure, shortened: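 Human platelet cAMP PDE in 10 mM Tris-HCl pH 7.7, 10 mM MgSO4, 1 µM […]. Compounds dissolved in DMSO, held 10 min in medium before enzyme addition, then 10 min at 30 °C. Five inhibitor concentrations run in triplicate; IC50 read graphically from mean curves.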

Canis familiaris [3] = assay: In vivo inotropic activity in canine model by intravenous administration 1.0 mg/kg efficacious dose; type: functional, Canis lupus familiaris
Canis familiaris [4] = assay: In vivo inotropic activity in canine model by intravenous administration of 0.316 mg/kg efficacious dose; type: functional, Canis lupus familiaris
Canis familiaris [5] = assay: In vivo inotropic activity in canine model by intraduodenal administration of 1.0 mg/kg efficacious dose; type: functional, Canis lupus familiaris
Canis familiaris [6] = assay: In vivo inotropic activity in canine model by intraduodenal administration of 0.316 mg/kg efficacious dose; type: functional, Canis lupus familiaris
Canis familiaris [7] = assay: In vivo inotropic activity in canine model by intravenous administration of 0.10 mg/kg efficacious dose; type: functional, Canis lupus familiaris; details: dose 0.1 mg/kg
Canis familiaris [8] = assay: Pharmacokinetic parameter AUC was determined in dog after oral administration of 17b; type: ADME, organism-based, Canis lupus familiaris; details: in vivo
Procedure, shortened: (§1)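 Six fasted conscious female dogs (9.4–10.5 kg) were each given one oral hard-gelatin capsule, dose equivalent to 15 mg parent drug, with 1 week between doses. Jugular blood was sampled at 0–24 h. Plasma parent drug was measured by HPLC after SCX/C-18 extraction (C-8, 280 nm, limit 5 ng/mL). AUC0–24 h was calculated by trapezoidal rule; values are mean ± SD.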

Canis familiaris [9] = assay: Pharmacokinetic parameter AUC was determined in dog after oral administration of 2b; type: ADME, organism-based, Canis lupus familiaris; details: in vivo; procedure, shortened: as §1
Canis familiaris [10] = assay: In vivo inotropic activity in canine model by intraduodenal administration (Inactive); type: functional, organism-based; details: Canis lupus familiaris
Canis familiaris [11] = assay: In vivo inotropic activity in canine model by intravenous administration (Inactive); type: functional, organism-based; details: Canis lupus familiaris

SMILES: CCOC(=O)CN1Cc2cc(OCCCC(=O)N(C)C3CCCCC3)ccc2N=C1NC(C)=O
- Max CF response (Canis familiaris [1]): 58%
- IC50 (Homo sapiens): 100 µM
- IC50 [2]: 3100 nM
- Max CF response (Canis familiaris [3]): 58%

SMILES: CN(C(=O)CCCOc1ccc2c(c1)CN(CC(N)=O)C(=O)N2)C1CCCCC1
- IC50 [2]: 18500 nM

SMILES: Br.CN(C(=O)CCCOc1ccc2c(c1)CN(CC(=O)N1CCOCC1)C(N)=N2)C1CCCCC1
- Max CF response (Canis familiaris [1]): 70%
- Max CF response (Canis familiaris [4]): 71%
- IC50 (Homo sapiens): 0.7 µM
- IC50 [2]: 52 nM

SMILES: Br.CCOC(=O)CN1Cc2cc(OCCCC(=O)N(C)C3CCCCC3)ccc2N=C1N
- Max CF response (Canis familiaris [1]): 62%
- Max CF response (Canis familiaris [4]): 75%
- IC50 [2]: 9.3 nM

SMILES: Br.CN(C(=O)CCCOc1ccc2c(c1)CN(CC(=O)OCC(C)(C)C)C(N)=N2)C1CCCCC1
- IC50 [2]: 35 nM

SMILES: CN(C(=O)C(CCOc1ccc2c(c1)CN1CC(=O)NC1=N2)C(=O)O)C1CCCCC1 (stereo not given)
- Max CF response (Canis familiaris [5]): 20%
- Max CF response (Canis familiaris [4]): 58%
- IC50 [2]: 5 nM

SMILES: Br.CN(C(=O)CCCOc1ccc2c(c1)CN(CC(=O)Nc1ccccc1)C(N)=N2)C1CCCCC1
- Max CF response (Canis familiaris [1]): 37%
- Max CF response (Canis familiaris [4]): 64%
- IC50 (Homo sapiens): 5.4 µM
- IC50 [2]: 100 nM

SMILES: CN(C(=O)CCCOc1ccc2c(c1)CN1CC(=O)N(CN3CCOCC3)C1=N2)C1CCCCC1
- Max CF response (Canis familiaris [6]): 25%
- Max CF response (Canis familiaris [7]): 65%
- IC50 [2]: 16 nM

SMILES: CN(C(=O)CCCOc1ccc2c(c1)CN1CC(=O)N(COC(=O)C(C)(C)C)C1=N2)C1CCCCC1
- IC50 [2]: 150 nM

SMILES: Br.CN(C(=O)CCCOc1ccc2c(c1)CN(CC(=O)OC1CCCCC1)C(N)=N2)C1CCCCC1
- Max CF response (Canis familiaris [1]): 45%
- IC50 (Homo sapiens): 1.2 µM
- IC50 [2]: 52 nM

SMILES: CN(C(=O)CCCOc1ccc2c(c1)CN1CC(=O)NC1=N2)C1CCCCC1 [LIXAZINONE]
- AUC (Canis familiaris [8]): 268 ng·h/mL
- AUC (Canis familiaris [9]): 257 ng·h/mL
- Max CF response (Canis familiaris [6]): 42%
- Max CF response (Canis familiaris [7]): 71%
- IC50 (Homo sapiens): 0.05 µM
- IC50 [2]: 6 nM

SMILES: Br.CC(OC(=O)CN1Cc2cc(OCCCC(=O)N(C)C3CCCCC3)ccc2N=C1N)C(C)(C)C (stereo not given)
- Max CF response (Canis familiaris [1]): 62%
- IC50 (Homo sapiens): 17 µM
- IC50 [2]: 470 nM

SMILES: CN(C(=O)CCCOc1ccc(N)c(CN2CC(=O)NC2=O)c1)C1CCCCC1
- IC50 [2]: 3400 nM

SMILES: Br.CN(C(=O)CCCOc1ccc2c(c1)CN(CC(N)=O)C(N)=N2)C1CCCCC1
- Max CF response (Canis familiaris [1]): 37%
- Max CF response (Canis familiaris [4]): 37%
- IC50 (Homo sapiens): 4.2 µM
- IC50 [2]: 120 nM

SMILES: Br.CN(C(=O)CCCOc1ccc2c(c1)CN(CC(=O)OC(C)(C)C)C(N)=N2)C1CCCCC1
- Max CF response (Canis familiaris [10]): inactive
- Max CF response (Canis familiaris [11]): inactive
- IC50 (Homo sapiens): 4.3 µM
- IC50 [2]: 430 nM

SMILES: Br.CC(OC(=O)CN1Cc2cc(OCCCC(=O)N(C)C3CCCCC3)ccc2N=C1N)c1ccccc1 (stereo not given)
- Max CF response (Canis familiaris [1]): 64%
- Max CF response (Canis familiaris [4]): 61%
- IC50 (Homo sapiens): 0.15 µM
- IC50 [2]: 8 nM

SMILES: Br.CN(C(=O)CCCOc1ccc2c(c1)CN(CC(=O)N1CCCCC1)C(N)=N2)C1CCCCC1
- IC50 [2]: 10 nM

SMILES: Br.CC(C)OC(=O)CN1Cc2cc(OCCCC(=O)N(C)C3CCCCC3)ccc2N=C1N
- Max CF response (Canis familiaris [1]): 31%
- Max CF response (Canis familiaris [4]): 40%
- IC50 (Homo sapiens): 3.4 µM
- IC50 [2]: 63 nM

SMILES: CCOC(=O)C(CCOc1ccc2c(c1)CN1CC(=O)NC1=N2)C(=O)N(C)C1CCCCC1 (stereo not given)
- Max CF response (Canis familiaris [5]): 50%
- Max CF response (Canis familiaris [4]): 50%
- IC50 [2]: 6.1 nM

SMILES: Br.CN(C(=O)CCCOc1ccc2c(c1)CN(CC(=O)O)C(N)=N2)C1CCCCC1
- Max CF response (Canis familiaris [10]): inactive
- Max CF response (Canis familiaris [11]): inactive
- IC50 [2]: 60 nM
